Screening results from PubChem.
Rows were chosen to be rich in hits. Some 3.1% of all compounds tested hit in one or more screens of this group.
KCNK9 block: human KCNK9 channel inhibition; Q9NPC2; HEK293 KCNK9, FluxOR thallium flux fluorescence; active compounds read low; B-score at 10 µM; hit rate 1.2% among 310,000;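 active means ratio B-score over 3 SD below the library mean, with starting fluorescence within 5 SD of its mean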;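 further: negative B-score means less thallium flux so channel inhibition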
Target sequence (Q9NPC2 whole entry, looked up): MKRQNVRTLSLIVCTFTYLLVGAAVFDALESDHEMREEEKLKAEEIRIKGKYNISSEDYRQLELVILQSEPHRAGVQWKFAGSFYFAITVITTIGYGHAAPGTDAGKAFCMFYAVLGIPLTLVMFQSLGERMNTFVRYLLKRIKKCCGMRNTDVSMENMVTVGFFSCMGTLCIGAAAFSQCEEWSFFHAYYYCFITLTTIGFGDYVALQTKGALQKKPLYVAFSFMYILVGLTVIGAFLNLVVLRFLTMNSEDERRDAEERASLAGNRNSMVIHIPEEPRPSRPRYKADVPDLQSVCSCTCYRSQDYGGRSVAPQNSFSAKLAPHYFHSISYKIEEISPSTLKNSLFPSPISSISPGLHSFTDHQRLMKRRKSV
KCNQ1 block: inhibitors of human KCNQ1 potassium channel; CHO-K1 KCNQ1, FluxOR thallium flux fluorescence; active compounds read high; B-score at 10 µM; AID 2642; hit rate 1.3% among 310,000; P51787;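 active means compounds whose thallium flux B-score, printed positive for inhibition, exceeds three library SD while starting fluorescence stays within three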;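 further: channel opened by potassium depolarization with thallium stimulus after 20 min compound exposure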
KCNK3 block: human KCNK3 channel inhibition, primary screen | CHO-KCNK3 thallium flux, FluxOR fluorescence; active compounds read low | O14649 | hit rate 0.84% among 340,000 | B-score at 10 µM;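 active means B-score under library mean minus 4 SD, starting fluorescence ratio at most library mean plus 5 SD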;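 further: more negative B-score means stronger inhibition of thallium flux through KCNK3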
hERG protect: shields human hERG channel from block by proarrhythmic agents. Q12809. CHO-hERG, FluxOR thallium flux, dofetilide IC70 present. activation (rescue from dofetilide block), less the hit threshold, % at 10 µM. hit rate 0.51% among 310,000. AID 1511;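 active means activation above the mean of controls blocked by dofetilide plus 5 SD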;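 further: thallium influx through hERG after potassium depolarization seen as dye fluorescence rise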
KCNQ1 act: human KCNQ1 channel potentiation or activation | B-score at 10 µM | AID 2648 | hit rate 0.35% among 310,000 | CHO-K1 KCNQ1, thallium flux FluxOR fluorescence; active compounds read high | P51787;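 active means fluorescence ratio B-score, a plate-corrected score, at least three library SD, with initial intensity B-score within 5 SD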
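Assay system: stable KCNQ1 CHO-K1 line; medium: assay buffer, equal DMSO in all wells; timing: 90 min dye loading and 20 min compound exposure, both at room temperature; technique: kinetic FluxOR thallium fluorescence, 10-s 1-Hz baseline, 110-s post-stimulus read; read-out basis: B score of baseline-normalized fluorescence ratio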
* = called active by the depositor; i = inactive; · = no result shown.

SMILES	KCNK9 block	KCNQ1 block	KCNK3 block	hERG protect	KCNQ1 act
Cc1ccccc1N(CC(=O)NC1CCCC1)C(=O)c1oc(C(C)(C)C)cc1C	i	i	i	-8.6	i
Cc1ccc(C(C[N+](=O)[O-])c2c(N)n(C)c(=O)n(C)c2=O)cc1 (stereo not drawn)	i	i	i	-5.8	i
COc1ccc(OC)c(Nc2nc(-c3sc(NC(=O)c4ccccc4)nc3C)cs2)c1	-8.16*	i	·	-21.0	i
CC(=O)/C=C\c1cn(-c2ncc(C(F)(F)F)cc2Cl)c2ccccc12	i	6*	i	-9.8	i
CSc1nc2sc3c(c2c(=S)[nH]1)CC(C)(C)OC3	i	i	i	56.5*	82*
Nc1nc(O)c(N=Nc2ccc(S(N)(=O)=O)cc2)c(=O)[nH]1	i	i	·	4.8*	i
COc1ccc(Cl)cc1NC(=O)CN(C)C1CCCCC1	i	i	i	-8.9	i
CC(C)(C)OC(=O)NCCCCCc1nnc(SCc2ccccc2)o1	i	i	i	-6.8	i
CCc1ccc2c(c1)c(N=NC1=NC(=O)CS1)c(O)n2C	i	i	i	0.8	13*
CC(=O)Oc1ccc2c(c1)O/C(=C\c1ccncc1)C2=O	i	9*	i	-27.3	i
Cc1cccc(OCc2n(CC(=O)OC3CC(C)CCC3C(C)C)c3ccccc3[n+]2C)c1 (stereo not drawn)	i	9*	-12.6*	-30.8	i
Cc1ccc(C(=O)NCC(=O)OCC(=O)c2c(N)n(C)c(=O)n(C)c2=O)cc1C	·	·	i	·	·
COc1ccc(C)cc1NC(=S)NNC(=O)c1c(Br)cnn1C	i	i	i	7.0*	i
Cc1ccc(C)c(S(=O)(=O)NCCOC(=O)Nc2sc(=S)n(C)c2C)c1	i	i	i	-3.7	i
O=c1c2ccc(Cl)cc2nc(-c2cccc(C(F)(F)F)c2)n1O	i	i	i	74.7*	136*
COC(=O)/C=C/c1ccccc1CN1[C@@H](CC(=O)OC)c2ccccc2S1(=O)=O	·	·	i	·	·
Cc1ccccc1N(CC(=O)N1CCCCCC1)S(C)(=O)=O	i	i	i	-6.8	i
CC(=O)c1c(O)cc(C)n(-c2ccc(F)cc2)c1=O	i	i	i	-6.0	8*
CCOc1ccccc1C(=O)NCC(=O)Nc1ncccc1C	i	i	i	-17.6	i
Cc1ccc(S(=O)(=O)Nc2nc3ccccc3s2)cc1	i	i	i	-4.9	i
NC(=O)CSc1nnc(-c2cccc(S(=O)(=O)N3CCCCC3)c2)o1	i	i	i	-11.1	i
COc1cc(NC(=O)c2ccc(S(=O)(=O)N(C)c3ccccc3)cc2)cc(OC)c1	·	·	-9.08*	·	·
Cc1ccc(SCCNC(=O)/C=C/c2ccc(Cl)cc2)cc1	i	i	i	-6.0	i
COc1ccc(CNC(=O)C2CCN(S(=O)(=O)N3CCCCC3)CC2)c(OC)c1	i	i	i	-7.3	i
CCC(C(=O)NCCCN(CC)Cc1ccccc1)n1nc(C)c2sc3ccccc3c2c1=O (stereo not drawn)	i	i	i	-7.6	i
SMILES	KCNK9 block	KCNQ1 block	KCNK3 block	hERG protect	KCNQ1 act
CC1CCC2(CC1)NC(=O)N(CC(=O)Nc1cccc(S(=O)(=O)N3CCCC3)c1)C2=O (stereo not drawn)	·	·	i	·	·
COc1ccc(-c2ccnc(SCC(=O)c3ccc(OC)c(OC)c3)n2)cc1	i	i	i	-5.2	i
O=C1NC(=O)/C(=C/c2cccc3ccccc23)S1	i	6*	i	-4.3	i
COc1ccc2ccccc2c1C1CC(=O)N2CN(Cc3ccco3)CSC2=C1C#N (stereo not drawn)	i	7*	i	-5.8	i
N#Cc1c(NC(=O)CSc2ncccn2)oc(-c2ccccc2)c1-c1ccccc1	i	i	i	-15.5	i
CCOC(=O)c1c(C)n(C)c2cc([N+](=O)[O-])c(O)c([N+](=O)[O-])c12	i	i	i	-1.8	i
Cc1nc(-c2ccc(NC(=O)Cc3ccccc3)cc2)cs1	i	i	i	2.1	8*
OCC[C@@H]1C[C@@H](O)[C@H](O)[C@@]2(Cc3ccccc3CCO2)O1	i	i	i	-8.5	i
Cc1ccc(OCC(=O)NNC(=O)C(=O)NC(C)(C)C)cc1	i	i	i	2.7	8*
CC12CCC(C(=O)OC3CCCCC3)(OC1=O)C2(C)C (stereo not drawn)	i	i	i	5.8*	i
CCc1ccc(C(=O)C(C)OC(=O)c2nc3nc(C)cc(C)n3n2)cc1 (stereo not drawn)	i	i	i	-11.7	i
N#CC(C(=O)NC1CC1)c1nc2ccccc2nc1N1CCCC1 (stereo not drawn)	i	i	i	-2.5	i
O=C(CSc1ccccc1F)NC(=O)c1ccccc1Br	·	·	i	·	·
C=CCNc1nc(Nc2ccc([N+](=O)[O-])cc2)nc(OC)n1	i	i	i	-6.5	i
CC[n+]1ccccc1/C=C1\Sc2ccc(C)cc2N1C	i	7*	i	-32.6	i
N#Cc1ccc(C2=NC(C(F)(F)F)(C(F)(F)F)c3c(n(Cc4ccco4)c(=O)[nH]c3=O)N2)cc1	i	7*	i	-17.4	i
O=C1c2ccccc2C(Nc2ccc(S(=O)(=O)N3CCCCCC3)cc2)N1Cc1ccco1 (stereo not drawn)	i	i	-8.71*	-15.0	i
CC(C)NC(=O)CN1CCN(C(=O)CCl)CC1	i	i	i	-3.1	i
COc1cccc(S(=O)(=O)NCc2ccc(C(=O)N3CCN(C)CC3)cc2)c1	i	i	i	-6.3	i
O=C1c2nc3cc(-c4ccco4)[nH]n3c(=O)c2CN1Cc1ccccc1	i	i	i	5.0*	i
CCOC(=O)c1c(NC(=O)CSc2nc3cccnc3n2C)sc(C(C)=O)c1C	i	i	-10.3*	-5.2	i
O=C(NNC(=O)c1ccccc1F)c1ccc(S(=O)(=O)N2CCCCC2)cc1	·	·	i	·	·
CC1CCN(C(=O)CSc2nnc(CNC(=O)c3ccc(F)cc3)o2)CC1	i	i	i	-11.8	i
O=[N+]([O-])c1cc(Br)c(O)c(C=Nc2ccc(N3CCOCC3)cc2)c1	i	11*	i	-13.8	i
O=C(Cn1cnc2ccccc21)c1ccc(Cl)cc1	i	i	i	-5.3	i
CC(C)NC(=O)C1CCN(C(=O)c2cc3sccc3n2Cc2ccc(F)cc2)CC1	i	i	i	5.0*	i
